Converted amounts (≈) assume the structure as drawn. Residues, ends and D or L forms follow the SMILES beside them. *: point of attachment. X3 = Cc1cc2nc(-c3c(I)cc(C(=O)*)cc3I)[nH]c2cc1C; X4 = Cc1cc2nc(-c3ccc(C(=O)*)cc3)[nH]c2cc1C
What was measured:
Staphylococcus aureus [1] = assay: Antibacterial activity against Staphylococcus aureus NCIM 2079 after 18 hrs by disc diffusion method; assay type: functional
How it was run: (§1)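 Modified Kirby-Bauer disc diffusion. Plates inoculated with spore suspension (about 6 × 10⁴ spores mL^-1). Sterile 6 mm paper discs carried test samples at 10 mg mL^-1; ciprofloxacin disc as reference, DMF disc as negative control. Plates held 18 h at 37 °C. Inhibition zone diameters (mm) averaged over triplicate sets.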

Pseudomonas aeruginosa [2] = assay: Antibacterial activity against Pseudomonas aeruginosa NCIM 2034 after 18 hrs by tube dilution method; assay type: functional; settings: NCIM 2034, 18 h
How it was run: (§2)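 Tube dilution MIC. Stock diluted in sterile broth to seven concentrations from 200 to 3.1 […]. Each tube inoculated with one loopful of test bacterium and incubated 18 h at 37 °C. MIC read from presence or absence of growth.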

Eudrilus [3] = assay: Anthelmintic activity against Eudrilus sp. assessed as mean paralyzing time; assay type: functional
How it was run: (§3)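 Earthworms exposed to test suspensions at 2 mg mL^-1 (0.2% w/v), made by triturating compound with Tween 80 (0.5%) and distilled water, then mechanically stirred 30 min. Mebendazole suspension prepared alike as reference. Paralysis and death times recorded; death confirmed by no movement in 50 °C water. Means from triplicate sets.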

Pontoscolex corethrurus [4] = assay: Anthelmintic activity against Pontoscolex corethrurus ICARBC 408 assessed as mean death time; assay type: functional
How it was run: (§4)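 Earthworms exposed to test suspensions at 2 mg mL−1, prepared by triturating compound with Tween 80 (0.5%) and distilled water, stirring 30 min, then diluting to 0.2% w/v. Mebendazole suspension was made the same way. Death was confirmed by moving worms into 50 °C warm water and looking for movement. Mean death time (min) taken from triplicate sets.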

[5] = Anthelmintic activity against Megascoplex konkanensis ICARBC 211 assessed as mean death time; assay type: functional; how it was run: as §3
Microsporum audouinii [6] = assay: Antifungal activity against Microsporum audouinii MUCC 545 after 48 hrs by tube dilution method; assay type: functional
How it was run: (§5)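 Tube dilution MIC as for bacteria (seven concentrations, 200–3.1 […]), with DMSO in place of DMF. Tubes inoculated with fungal culture and incubated 48 h at 37 °C. MIC read from presence or absence of growth.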

Trichophyton benhamiae [7] = assay: Antifungal activity against Trichophyton mentagrophytes MUCC 665 after 48 hrs by tube dilution method; assay type: functional, Arthroderma benhamiae; how it was run: as §5
Bacillus subtilis [8] = assay: Antibacterial activity against Bacillus subtilis NCIM 2063 after 18 hrs by tube dilution method; assay type: functional; settings: NCIM 2063, 18 h; how it was run: as §2
Trichophyton benhamiae [9] = assay: Antifungal activity against Trichophyton mentagrophytes MUCC 665 after 48 hrs by disc diffusion method; assay type: functional, Arthroderma benhamiae
How it was run: (§6)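 Agar well diffusion on plates inoculated with spore suspension in normal saline from cultures on Sabouraud's broth. Wells punched and loaded with test samples or griseofulvin at 10 mg mL^-1, with DMSO as negative control. Incubated 48 h at 37 °C.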

Bacillus subtilis [10] = assay: Antibacterial activity against Bacillus subtilis NCIM 2063 after 18 hrs by disc diffusion method; assay type: functional; how it was run: as §1
Candida albicans [11] = assay: Antifungal activity against Candida albicans MUCC 29 after 48 hrs by tube dilution method; assay type: functional; how it was run: as §5
Escherichia coli [12] = assay: Antibacterial activity against Escherichia coli NCIM 2065 after 18 hrs by disc diffusion method; assay type: functional; how it was run: as §1
Aspergillus niger = assay: Antifungal activity against Aspergillus niger MUCC 177 after 48 hrs by disc diffusion method; assay type: functional; how it was run: as §6
Pseudomonas aeruginosa [13] = assay: Antibacterial activity against Pseudomonas aeruginosa NCIM 2034 after 18 hrs by disc diffusion method; assay type: functional; how it was run: as §1
Microsporum audouinii [14] = assay: Antifungal activity against Microsporum audouinii MUCC 545 after 48 hrs by disc diffusion method; assay type: functional; how it was run: as §6
Escherichia coli [15] = assay: Antibacterial activity against Escherichia coli NCIM 2065 after 18 hrs by tube dilution method; assay type: functional; settings: NCIM 2065, 18 h
Staphylococcus aureus [16] = assay: Antibacterial activity against Staphylococcus aureus NCIM 2079 after 18 hrs by tube dilution method; assay type: functional; settings: NCIM 2079, 18 h; how it was run: as §2
Candida albicans [17] = assay: Antifungal activity against Candida albicans MUCC 29 after 48 hrs by disc diffusion method; assay type: functional; how it was run: as §6
[18] = Anthelmintic activity against Megascoplex konkanensis ICARBC 211 assessed as mean paralyzing time; assay type: functional; how it was run: as §3
Pontoscolex corethrurus [19] = assay: Anthelmintic activity against Pontoscolex corethrurus ICARBC 408 assessed as mean paralyzing time; assay type: functional; how it was run: as §3
Eudrilus [20] = assay: Anthelmintic activity against Eudrilus sp. assessed as mean death time; assay type: functional; how it was run: as §4

Structure (SMILES)	inhibition zone (IZ) (Staphylococcus aureus [1])	MIC (Pseudomonas aeruginosa [2])	Time (Eudrilus [3])	Time (Pontoscolex corethrurus [4])	TIME [5]	MIC (Microsporum audouinii [6])	MIC (Trichophyton benhamiae [7])	MIC (Bacillus subtilis [8])	inhibition zone (IZ) (Trichophyton benhamiae [9])	inhibition zone (IZ) (Bacillus subtilis [10])	MIC (Candida albicans [11])	inhibition zone (IZ) (Escherichia coli [12])	inhibition zone (IZ) (Aspergillus niger)	inhibition zone (IZ) (Pseudomonas aeruginosa [13])	inhibition zone (IZ) (Microsporum audouinii [14])	MIC (Escherichia coli [15])	MIC (Staphylococcus aureus [16])	inhibition zone (IZ) (Candida albicans [17])	TIME [18]	Time (Pontoscolex corethrurus [19])	further results
COC(=O)[C@H](C)NC(=O)[C@@H](NC(=O)[C@H](C)NC(=O)c1cc(-c2nc3cc(C)c(C)cc3[nH]2)ccc1O)C(C)C	9 mm	6 µg/mL (≈ 11.2 µM)	25.55 min	41.79 min	0.578 h	6 µg/mL (≈ 11.2 µM)	6 µg/mL (≈ 11.2 µM)	6 µg/mL (≈ 11.2 µM)	14 mm	13 mm	6 µg/mL (≈ 11.2 µM)	16 mm	16 mm	19 mm	10 mm	25 µg/mL (≈ 46.5 µM)	25 µg/mL (≈ 46.5 µM)	18 mm	0.426 h	29.89 min	Time (Eudrilus [20]): 36.23 min
CC[C@H](C)[C@H](NC(=O)CNC(=O)[C@H](Cc1c[nH]c2ccccc12)NC(=O)c1ccc(-c2nc3cc(C)c(C)cc3[nH]2)cc1)C(=O)N[C@@H](C)C(=O)OC (X4-WGIA-OMe)	10 mm	6 µg/mL (≈ 8.48 µM)	13.59 min	29.57 min	0.375 h	6 µg/mL (≈ 8.48 µM)	25 µg/mL (≈ 35.3 µM)	6 µg/mL (≈ 8.48 µM)	9 mm	14 mm	25 µg/mL (≈ 35.3 µM)	18 mm	19 mm	20 mm	10 mm	12.5 µg/mL (≈ 17.7 µM)	12.5 µg/mL (≈ 17.7 µM)	19 mm	0.221 h	17.22 min	Time (Eudrilus [20]): 24.1 min
Cc1cc2nc(-c3c(I)cc(C(=O)N[C@@H](C)C(=O)N[C@@H](Cc4ccc(O)cc4)C(=O)NCC(=O)O)cc3I)[nH]c2cc1C	13 mm	6 µg/mL (≈ 7.41 µM)	26.25 min	47.45 min	0.676 h	12.5 µg/mL (≈ 15.4 µM)	12.5 µg/mL (≈ 15.4 µM)	6 µg/mL (≈ 7.41 µM)	15 mm	16 mm	6 µg/mL (≈ 7.41 µM)	18 mm	15 mm	23 mm	9 mm	12.5 µg/mL (≈ 15.4 µM)	12.5 µg/mL (≈ 15.4 µM)	16 mm	0.454 h	35.42 min	Time (Eudrilus [20]): 45.22 min
Cc1cc2nc(-c3ccc(C(=O)N[C@@H](CCCNC(=N)N[N+](=O)[O-])C(=O)O)cc3)[nH]c2cc1C	11 mm	6 µg/mL (≈ 12.8 µM)	18.38 min	34.96 min	0.438 h	12.5 µg/mL (≈ 26.7 µM)	12.5 µg/mL (≈ 26.7 µM)	12.5 µg/mL (≈ 26.7 µM)	14 mm	15 mm	12.5 µg/mL (≈ 26.7 µM)	19 mm	16 mm	25 mm	10 mm	12.5 µg/mL (≈ 26.7 µM)	25 µg/mL (≈ 53.5 µM)	17 mm	0.302 h	21.51 min	Time (Eudrilus [20]): 38.12 min
COC(=O)CNC(=O)[C@H](CC(C)C)NC(=O)c1ccc(-c2nc3cc(C)c(C)cc3[nH]2)cc1	9 mm	6 µg/mL (≈ 13.3 µM)	29.73 min	49.4 min	0.69 h	25 µg/mL (≈ 55.5 µM)	6 µg/mL (≈ 13.3 µM)	6 µg/mL (≈ 13.3 µM)	12 mm	10 mm	6 µg/mL (≈ 13.3 µM)	14 mm	16 mm	20 mm	10 mm	12.5 µg/mL (≈ 27.7 µM)	12.5 µg/mL (≈ 27.7 µM)	18 mm	0.472 h	37.17 min	Time (Eudrilus [20]): 42.54 min
COC(=O)[C@H](Cc1c[nH]c2ccccc12)NC(=O)c1cc(-c2nc3ccc([N+](=O)[O-])cc3[nH]2)ccc1O	12 mm	12.5 µg/mL (≈ 25 µM)	13.37 min	29.41 min	0.374 h	12.5 µg/mL (≈ 25 µM)	6 µg/mL (≈ 12 µM)	6 µg/mL (≈ 12 µM)	17 mm	12 mm	6 µg/mL (≈ 12 µM)	16 mm	16 mm	20 mm	10 mm	12.5 µg/mL (≈ 25 µM)	12.5 µg/mL (≈ 25 µM)	20 mm	0.218 h	17.02 min	Time (Eudrilus [20]): 23.93 min
COC(=O)[C@H](CCCNC(=N)N[N+](=O)[O-])NC(=O)c1ccc(-c2nc3cc(C)c(C)cc3[nH]2)cc1	9 mm	6 µg/mL (≈ 12.5 µM)	18.67 min	35.22 min	0.443 h	12.5 µg/mL (≈ 26 µM)	12.5 µg/mL (≈ 26 µM)	12.5 µg/mL (≈ 26 µM)	12 mm	14 mm	12.5 µg/mL (≈ 26 µM)	17 mm	15 mm	23 mm	8 mm	12.5 µg/mL (≈ 26 µM)	25 µg/mL (≈ 51.9 µM)	15 mm	0.309 h	21.65 min	Time (Eudrilus [20]): 28.21 min
COC(=O)[C@@H](NC(=O)c1cc(I)c(-c2nc3cc(C)c(C)cc3[nH]2)c(I)c1)[C@@H](C)O	13 mm	6 µg/mL (≈ 9.48 µM)	31.22 min	78.32 min	0.987 h	25 µg/mL (≈ 39.5 µM)	10 µg/mL (≈ 15.8 µM)	6 µg/mL (≈ 9.48 µM)	10 mm	20 mm	6 µg/mL (≈ 9.48 µM)	16 mm	15 mm	23 mm	8 mm	12.5 µg/mL (≈ 19.7 µM)	12.5 µg/mL (≈ 19.7 µM)	19 mm	0.587 h	40.6 min	Time (Eudrilus [20]): 69.45 min
CC[C@H](C)[C@H](NC(=O)CNC(=O)c1cc(I)c(-c2nc3cc(C)c(C)cc3[nH]2)c(I)c1)C(=O)NCC(=O)N[C@H](C(=O)OC)[C@@H](C)O (X3-GIGT-OMe)	12 mm	6 µg/mL (≈ 6.97 µM)	38.45 min	82.3 min	1.08 h	25 µg/mL (≈ 29.1 µM)	25 µg/mL (≈ 29.1 µM)	6 µg/mL (≈ 6.97 µM)	9 mm	15 mm	12.5 µg/mL (≈ 14.5 µM)	17 mm	18 mm	22 mm	9 mm	12.5 µg/mL (≈ 14.5 µM)	12.5 µg/mL (≈ 14.5 µM)	13 mm	0.602 h	57.67 min	Time (Eudrilus [20]): 70.54 min
COC(=O)[C@H](Cc1ccccc1)NC(=O)c1cc(-c2nc3cc(C)c(C)cc3[nH]2)ccc1O	10 mm	6 µg/mL (≈ 13.5 µM)	26.78 min	42.56 min	0.592 h	25 µg/mL (≈ 56.4 µM)	6 µg/mL (≈ 13.5 µM)	6 µg/mL (≈ 13.5 µM)	15 mm	14 mm	6 µg/mL (≈ 13.5 µM)	17 mm	17 mm	24 mm	9 mm	12.5 µg/mL (≈ 28.2 µM)	12.5 µg/mL (≈ 28.2 µM)	17 mm	0.437 h	30.34 min	Time (Eudrilus [20]): 37.74 min
